Screening results: PubChem, several laboratories
A selection: hits, their analogues and other compounds. The true share with any hit is near 5.4%.
Mdm2-MdmX inh: inhibitors of human Mdm2-MdmX association, primary screen, cell-based, luminescence, split luciferase, SaOS-2, uHTS; 330,000 tested, 3% active; SaOS-2 split-luciferase Mdm2/MdmX complementation; Protein Mdm4 (Homo sapiens) + E3 ubiquitin-protein ligase Mdm2 (Homo sapiens), …; AID 485346, 2010; inhibition, % at 8 µM;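 active = inhibition of at least 50% at 8 µM in the primary screen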
Target sequence (O15151 whole entry, looked up): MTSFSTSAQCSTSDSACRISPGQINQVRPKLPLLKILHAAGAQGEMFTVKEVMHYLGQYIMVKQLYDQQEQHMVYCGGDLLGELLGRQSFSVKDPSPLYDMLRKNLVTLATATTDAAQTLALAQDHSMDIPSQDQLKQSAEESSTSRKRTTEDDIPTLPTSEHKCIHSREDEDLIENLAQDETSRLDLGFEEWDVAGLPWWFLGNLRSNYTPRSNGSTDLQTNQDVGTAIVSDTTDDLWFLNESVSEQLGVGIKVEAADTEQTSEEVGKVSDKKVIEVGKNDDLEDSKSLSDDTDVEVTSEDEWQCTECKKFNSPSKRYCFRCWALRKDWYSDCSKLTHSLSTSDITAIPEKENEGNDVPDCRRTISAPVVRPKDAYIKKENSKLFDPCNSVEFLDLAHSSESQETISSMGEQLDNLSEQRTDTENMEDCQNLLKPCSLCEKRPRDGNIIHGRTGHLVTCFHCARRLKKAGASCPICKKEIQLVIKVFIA
Target sequence (Q00987 whole entry, looked up): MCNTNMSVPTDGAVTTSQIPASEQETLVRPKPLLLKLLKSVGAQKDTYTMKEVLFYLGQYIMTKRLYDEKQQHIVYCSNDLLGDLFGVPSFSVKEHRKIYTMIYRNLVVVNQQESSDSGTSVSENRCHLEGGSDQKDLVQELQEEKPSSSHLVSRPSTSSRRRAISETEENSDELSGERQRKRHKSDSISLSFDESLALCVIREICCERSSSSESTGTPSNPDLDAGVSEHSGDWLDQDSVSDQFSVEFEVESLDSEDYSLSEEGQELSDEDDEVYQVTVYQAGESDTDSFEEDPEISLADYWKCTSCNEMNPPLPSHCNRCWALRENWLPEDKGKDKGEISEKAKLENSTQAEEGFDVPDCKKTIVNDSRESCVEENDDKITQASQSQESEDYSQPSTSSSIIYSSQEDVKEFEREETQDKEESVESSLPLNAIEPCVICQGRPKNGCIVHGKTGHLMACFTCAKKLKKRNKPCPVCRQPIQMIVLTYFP
SKKanGAS inh: S. pyogenes SKKanGAS growth inhibitors in kanamycin, primary screen, streptokinase expression inhibitor project, SKKanGAS strain, BacTiter-Glo luminescence | 6 h | inhibition, % at 7.5 µM | 300,000 tested, 1.3% active;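 active = mean replicate score, as percent of positive control median, at least 50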;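 also: strain carries kanamycin resistance gene driven by streptokinase promoter and grows in 40 µg/ml kanamycin; loss of luminescence reflects streptokinase promoter inhibition or plain growth inhibition; 0% = median of DMSO wells and 100% = positive control at its reference dose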
T cruzi inh: inhibitors of intracellular T. cruzi growth, primary screen, luminescence, NIH3T3 host cells. T. cruzi beta-gal in NIH3T3, 90 h. inhibition, % (concentration not given with the values). 300,000 tested, 1.4% active;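 active = mean inhibition across valid replicates above about 55%, limit read from the data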;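 also: signal also drops with host cell toxicity which is not excluded here; 0% = plate median of DMSO wells and 100% = zero luminescence signal; higher percent means less beta-gal luminescence so fewer parasites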
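Test system: β-gal T. cruzi (Tulahuen C4) inside NIH/3T3 cells / Quantity: 5,000 cells/well / Measured by: luminescence from GalScreen with 0.05% NP40, read after 60 min / Medium: DMEM plus 2% FBS / Measure: parasite load inhibition, % / Reagent: Tulahuen C4 trypomastigotes, 5000/well / Schedule: co-culture of at least 90 h after 3 h attachment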
CSC inhib: cancer stem cell viability inhibitors, primary screen, luminescence; cancer stem cell-like cells viability; AID 2717, 2010; inhibition, % at 7.5 µM; 300,000 tested, 1.1% active; in the data active = inhibition above about 75%; tested in HMLE shEcad cells
aSyn UTR inh: MLPCN primary screen, SNCA 5' untranslated region; AID 1813, 2009; 300,000 tested, 0.82% active; inhibition, % (tested at 7.5 µM); alpha-synuclein 5'UTR reporter, inhibitor activity; in the data active = inhibition above about 60%;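 also: H4 neuroglioblastoma cells stably carrying SNCA 5'UTR luciferase fusion; 0% = DMSO wells and 100% = positive control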
Starred values were filed as active, the others as inactive; . = no result shown.

SMILES | Mdm2-MdmX inh | SKKanGAS inh | T cruzi inh | CSC inhib | aSyn UTR inh
C[C@@H]1CC=C[C@H]2[C@H]1C(=O)N(Cc1ccccc1)[C@H]2c1ccc(Br)cc1F | 39.2 | 51.9* | 18.2 | 31.4 | -8.0
Cc1ccc(NC2=C(N3CCCCC3)C(=O)c3ccccc3C2=O)cc1 | 35.0 | 3.5 | 66.5* | -1.5 | -44.5
CC(=O)C1=C(c2ccc(Br)cc2)C(=O)c2ccccc2C1=O | . | 66.2* | 55.0* | 113.9* | 23.6
NNC(=O)c1csc(-c2ncc(C(F)(F)F)cc2Cl)n1 | 11.1 | 1.1 | -10.8 | 8.2 | -14.0
Cc1cccc(C(=O)NC(=S)NNC(=O)c2ccccc2Cl)c1 | 28.2 | 85.7* | 12.8 | 12.1 | 8.4
Cc1c([N+](=O)[O-])cc(C(=O)Nc2ccc(Cc3ccncc3)cc2)cc1[N+](=O)[O-] | 24.5 | -4.1 | 59.3* | 60.9 | -14.6
COc1ccc(Oc2cccc(Cl)c2CNC(=O)c2ccccc2C(=O)O)cc1 | 30.4 | 0.2 | 6.6 | 4.3 | -5.0
CC(CN1CCN(C)CC1)OC(=O)c1ccc(Cl)cc1 (centres undefined) | 10.2 | 13.9 | 58.9* | 47.8 | -0.1
C/C(=N\NC(=S)Nc1cccc(C)c1)c1ccco1 | -53.9 | 38.2 | 76.9* | -1.6 | -188.6
CCN(c1ccc2c(c1)OCO2)S(=O)(=O)c1cc(Br)cc2c1N(C(C)=O)CC2 | 7.6 | 1.0 | 63.5* | . | 20.6
O=C(O)C/C(=C\c1cccc(NC(=O)c2ccccc2Cl)c1)c1nc2ccccc2s1 | -24.9 | 9.7 | 3.6 | -3.7 | -18.8
CCc1cccc(C)c1NC(=O)COC(=O)c1c2c(nc3ccccc13)/C(=C\c1cccs1)CCC2 | 29.6 | 15.0 | 58.8* | 33.5 | -4.2
O=C(Nc1cccc(N2CCCC2)c1)c1cccs1 | 4.8 | 1.4 | 57.4* | -15.9 | -66.0
N#Cc1ccccc1COc1cccc2c1CCCC2O (centres undefined) | -13.9 | 8.0 | -6.4 | -13.4 | -18.5
O=C(Nc1nnc(SCc2ccc(F)cc2)s1)c1ccc2c(c1)C(=O)N(c1ccccc1Cl)C2=O | 6.4 | 54.2* | -7.3 | 11.3 | 18.7
Cc1onc(-c2ccccc2)c1C(=O)Nc1cc(C(F)(F)F)ccc1N1CCOCC1 | 29.1 | 17.8 | 14.5 | 56.8 | 28.5
O=C1NC(=S)/C(=C\c2ccc(-c3ccccc3Cl)o2)S1 | . | 114.4* | -0.8 | 118.1* | -55.6
C=C(C)COc1ccc(-c2nc(N)nc(C)c2-c2ccc(OC)cc2)c(O)c1 | 1.1 | -18.7 | 48.5 | 9.1 | 9.8
CCc1nnc(NC(=O)CSc2nc(-c3ccccc3)cc(-c3ccc(F)cc3)c2C#N)s1 | 15.4 | 1.3 | 1.6 | -6.8 | 33.6
CC(C)Cn1c(O)c(N=NC(=O)c2cccc(S(=O)(=O)N3CCCCC3)c2)c2ccccc21 | 37.0 | 53.5* | 12.5 | 91.4* | 24.7
COC(=O)c1c(NC(=O)CN2CCN(Cc3ccc4c(c3)OCO4)CC2)sc(C)c1C | 11.4 | 9.3 | 58.9* | 60.9 | -9.1
N#Cc1c(-c2ccccc2)cc2nc3ccccc3n2c1N | -27.7 | 37.0 | 3.4 | -9.2 | -59.3
COc1ccccc1/C=N/NC(=O)c1ccc(NC(=O)c2cccc([N+](=O)[O-])c2)cc1 | -5.9 | 5.8 | -27.9 | 0.7 | 3.4
O=C(Cn1cnc2cc([N+](=O)[O-])ccc2c1=O)Nc1ccc2c(c1)CCC2 | 20.8 | -12.6 | 64.0* | . | 15.5
COc1ccccc1N1CCN(C(=O)C2CC2)CC1 | 15.8 | 5.6 | 2.7 | -14.8 | -1.6
SMILES | Mdm2-MdmX inh | SKKanGAS inh | T cruzi inh | CSC inhib | aSyn UTR inh
CC1CCN(C(=O)CSc2nc(C(C)C)nc3c2c(=O)n(C)c(=O)n3C)CC1 | 34.9 | 22.2 | 8.6 | 21.0 | 15.4
O=C(O)c1cccc(NC(=O)C23CC4CC(C2)CC(n2cnc(Cl)n2)(C4)C3)c1 | 11.9 | 1.3 | -22.0 | 6.9 | 0.6
CNC(C)C(=O)NC(C(=O)N1CCCC1C(=O)NNc1ccccc1)C(C)C (centres undefined) | -20.2 | . | . | 98.1* | .
O=C(c1ccc(Cl)c([N+](=O)[O-])c1)N1CCN(c2ccccn2)CC1 | 4.6 | 8.0 | -31.1 | -9.0 | -13.2
Oc1cc(OCc2ccccc2)ccc1-c1[nH]ncc1-c1ccccc1 | 15.3 | 73.1* | 1.5 | 46.6 | 1.6
c1ccc(SCCOCCN2CCOCC2)cc1 | -13.9 | -7.6 | 11.6 | 13.2 | -24.2
CCc1cccc2c(C(=O)CN3C(=O)NC4(CCc5ccccc54)C3=O)c[nH]c12 (centres undefined) | 7.1 | 14.3 | 31.6 | -6.1 | 31.3
CC(=O)O[C@H]1C[C@@]2(C)[C@@H](C[C@@H](O)[C@H]3[C@@]4(C)CC[C@@H](O)[C@@H](C)[C@@H]4CC[C@@]32C)/C1=C(\CCC=C(C)C)C(=O)O | 27.8 | 109.2* | -19.9 | 4.7 | -3.1
COCC(=O)Nc1sc2c(c1C(=O)OC)CCCC2 | 2.4 | -4.4 | 1.8 | -11.5 | -32.0
